Activity calls are given as the source filed them. The rule behind the calls is not given here.

In ChEMBL document CHEMBL1157912, “Impact of nature and length of linker incorporated in agonists on toll-like receptor 9-mediated immune responses” (J Med Chem, 2010) one finds Activity data, which are given here for two molecules.

Assay [1] has as its target T1, Toll-like receptor 9 (Homo sapiens) (UniProt Q9NR96).
T1 sequence (whole entry): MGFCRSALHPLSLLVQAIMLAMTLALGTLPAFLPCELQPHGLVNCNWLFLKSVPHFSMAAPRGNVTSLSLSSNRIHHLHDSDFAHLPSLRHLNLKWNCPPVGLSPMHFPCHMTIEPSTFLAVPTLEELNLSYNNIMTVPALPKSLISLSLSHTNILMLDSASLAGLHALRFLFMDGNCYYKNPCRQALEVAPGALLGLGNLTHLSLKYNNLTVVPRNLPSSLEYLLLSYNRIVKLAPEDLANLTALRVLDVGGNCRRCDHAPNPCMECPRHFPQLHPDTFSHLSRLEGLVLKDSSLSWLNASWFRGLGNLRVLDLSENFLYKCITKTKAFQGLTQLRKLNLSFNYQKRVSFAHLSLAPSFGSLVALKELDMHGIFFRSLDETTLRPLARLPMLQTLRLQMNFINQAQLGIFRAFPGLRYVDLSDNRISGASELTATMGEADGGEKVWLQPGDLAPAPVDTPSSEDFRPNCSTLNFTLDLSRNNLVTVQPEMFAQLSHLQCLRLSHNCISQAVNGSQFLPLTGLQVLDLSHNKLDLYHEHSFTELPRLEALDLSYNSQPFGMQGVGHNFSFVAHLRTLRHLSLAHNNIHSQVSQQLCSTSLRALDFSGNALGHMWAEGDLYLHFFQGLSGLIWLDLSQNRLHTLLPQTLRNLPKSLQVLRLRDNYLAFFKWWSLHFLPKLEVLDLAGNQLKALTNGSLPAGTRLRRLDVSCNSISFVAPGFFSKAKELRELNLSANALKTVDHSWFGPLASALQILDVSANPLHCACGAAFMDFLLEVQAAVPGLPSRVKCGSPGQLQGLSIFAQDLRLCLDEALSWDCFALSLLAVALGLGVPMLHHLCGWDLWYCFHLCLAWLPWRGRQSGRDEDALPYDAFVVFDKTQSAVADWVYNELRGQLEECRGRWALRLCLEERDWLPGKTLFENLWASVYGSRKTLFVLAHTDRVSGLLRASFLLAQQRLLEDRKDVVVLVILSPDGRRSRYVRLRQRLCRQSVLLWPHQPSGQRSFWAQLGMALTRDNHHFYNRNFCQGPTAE
Put plainly: Induction of TLR9-mediated immune stimulation in human PBMC assessed as IL2R production at 10 ug/ml after 24 hrs by luminex multiplex assay (RVb = 0.02 +/- 0.01 ng/ml).

Assay [2] concerns the target T1, Toll-like receptor 9 (Homo sapiens). Put plainly: Induction of TLR9-mediated immune stimulation in human PBMC assessed as MCP1 production at 10 ug/ml after 24 hrs by luminex multiplex assay (RVb = 0.08 +/- 0.02 ng/ml).
For assay [3] the target is unchanged. In words: Induction of TLR9-mediated immune stimulation in human PBMC assessed as IL1Ralpha production at 2 ug/ml after 24 hrs by luminex multiplex assay (RVb = 0.12 +/- 0.03 ng/ml).
Assay [4] shares this target. Put plainly: Induction of TLR9-mediated immune stimulation in human PBMC assessed as MIP1beta production at 10 ug/ml after 24 hrs by luminex multiplex assay (RVb = 0.03 +/- 0.02 ng/ml).
For assay [5] the target is unchanged. Put plainly: Induction of TLR9-mediated immune stimulation in human PBMC assessed as IP10 production at 2 ug/ml after 24 hrs by luminex multiplex assay (RVb = 0.00 ng/ml).
For assay [6] the target is unchanged. Put plainly: Induction of TLR9-mediated human B cell proliferation assessed as [3H]thymidine uptake after 56 hrs by scintillation counting. The method in brief: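 B cells were purified from human PBMCs (healthy volunteers), about 1 × 10⁵ cells, and stimulated with various agonist concentrations for 56 h. Cells were then pulsed with 0.75 μCi [³H]-thymidine and harvested 16 h later. Incorporation was counted by scintillation and reported as cpm.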

Assay [7] shares this target. Put plainly: Induction of TLR9-mediated immune stimulation in human PBMC assessed as IL6 production at 2 ug/ml after 24 hrs by luminex multiplex assay (RVb = 0.01 ng/ml).
The target is the same in assay [8]. Put plainly: Induction of TLR9-mediated immune stimulation in human PBMC assessed as MCP1 production at 2 ug/ml after 24 hrs by luminex multiplex assay (RVb = 0.08 +/- 0.02 ng/ml).
The next assay concerns Mus musculus. In words: Immunostimulatory activity in C57BL/6 mouse assessed as increase in serum IL12 level at 1 mg/kg, sc after 2 hrs by ELISA. The format is functional, organism-based. Also on record: dose 1 mg/kg. The gist of the method:
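Female C57BL/6 mice (n=3) received a single subcutaneous agonist dose of 1 mg/kg. Blood was taken by retro-orbital bleeding 2 h later, and serum IL-12 was measured by sandwich ELISA. Values are the mean of three mice ± SD.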
Background: In an ELISA, binding on a coated surface is turned into a signal by an enzyme label.

The target of assay [9] is T1, Toll-like receptor 9 (Homo sapiens). Put plainly: Induction of TLR9-mediated immune stimulation in human PBMC assessed as IL2R production at 2 ug/ml after 24 hrs by luminex multiplex assay (RVb = 0.02 +/- 0.01 ng/ml).
For assay [10] the target is unchanged. In words: Induction of TLR9-mediated immune stimulation in human PBMC assessed as IL1Ralpha production at 10 ug/ml after 24 hrs by luminex multiplex assay (RVb = 0.12 +/- 0.03 ng/ml).
Assay [11] has the same target. Put plainly: Induction of TLR9-mediated immune stimulation in human PBMC assessed as MIP1alpha production at 2 ug/ml after 24 hrs by luminex multiplex assay (RVb = 0.01 ng/ml).
For assay [12] the target is unchanged. Put plainly: Induction of TLR9-mediated immune stimulation in human PBMC assessed as IL12 production at 10 ug/ml after 24 hrs by luminex multiplex assay (RVb = 0.00 ng/ml).
Assay [13] has the same target. Put plainly: Induction of TLR9-mediated immune stimulation in human PBMC assessed as IL6 production at 10 ug/ml after 24 hrs by luminex multiplex assay (RVb = 0.01 ng/ml).

On to `Cc1cn([C@H]2C[C@H](OCCOCCOCCOCCOP(=O)(S)O[C@H]3C[C@H](n4cc(C)c(=O)[nH]c4=O)O[C@@H]3COP(=O)(S)O[C@H]3[C@@H](O)[C@H](n4ccc(N)nc4=O)O[C@@H]3COP(=O)(S)O[C@H]3C[C@H](n4cc(C)c(=O)[nH]c4=O)O[C@@H]3COP(=O)(S)O[C@H]3C[C@H](n4cc(C)c(=O)[nH]c4=O)O[C@@H]3COP(=O)(S)O[C@H]3C[C@H](n4ccc5c(=O)[nH]c(N)nc54)O[C@@H]3COP(=O)(S)O[C@H]3[C@@H](O)[C@H](n4ccc(N)nc4=O)O[C@@H]3COP(=O)(S)O[C@H]3C[C@H](n4cc(C)c(=O)[nH]c4=O)O[C@@H]3COP(=O)(S)O[C@H]3[C@@H](O)[C@H](n4cnc5c(=O)[nH]c(N)nc54)O[C@@H]3COP(=O)(S)O[C@H]3C[C@H](n4cc(C)c(=O)[nH]c4=O)O[C@@H]3COP(=O)(S)O[C@H]3[C@@H](O)[C@H](n4ccc(N)nc4=O)O[C@@H]3COP(=O)(S)O[C@H]3C[C@H](n4cc(C)c(=O)[nH]c4=O)O[C@@H]3CO)[C@@H](COP(=O)(S)O[C@H]3[C@@H](O)[C@H](n4ccc(N)nc4=O)O[C@@H]3COP(=O)(S)O[C@H]3C[C@H](n4cc(C)c(=O)[nH]c4=O)O[C@@H]3COP(=O)(S)O[C@H]3C[C@H](n4cc(C)c(=O)[nH]c4=O)O[C@@H]3COP(=O)(S)O[C@H]3C[C@H](n4ccc5c(=O)[nH]c(N)nc54)O[C@@H]3COP(=O)(S)O[C@H]3[C@@H](O)[C@H](n4ccc(N)nc4=O)O[C@@H]3COP(=O)(S)O[C@H]3C[C@H](n4cc(C)c(=O)[nH]c4=O)O[C@@H]3COP(=O)(S)O[C@H]3[C@@H](O)[C@H](n4cnc5c(=O)[nH]c(N)nc54)O[C@@H]3COP(=O)(S)O[C@H]3C[C@H](n4cc(C)c(=O)[nH]c4=O)O[C@@H]3COP(=O)(S)O[C@H]3[C@@H](O)[C@H](n4ccc(N)nc4=O)O[C@@H]3COP(=O)(S)O[C@H]3C[C@H](n4cc(C)c(=O)[nH]c4=O)O[C@@H]3CO)O2)c(=O)[nH]c1=O` (stereo partly drawn), for which the Activity was 0.17 ng/mL in assay [1]; 7.13 ng/mL in assay [2]; 9.05 ng/mL in assay [3]; 0.96 ng/mL in [4]; 0.02 ng/mL in [5]; “Dose-dependent effect” in assay [6]. Besides, the Activity in [7] stood at 0.14 ng/mL; in [8], 0.22 ng/mL; in [9], 0.04 ng/mL; in assay [10] it was 69.9 ng/mL; in assay [11], 0.04 ng/mL; in assay [12], 0.15 ng/mL. In addition, the Activity in assay [13] is 0.58 ng/mL. For the same molecule, the outcome with Mus musculus was Active.

On to `Cc1cn([C@H]2C[C@H](OCC(O)COP(=O)(S)O[C@H]3C[C@H](n4cc(C)c(=O)[nH]c4=O)O[C@@H]3COP(=O)(S)O[C@H]3[C@@H](O)[C@H](n4ccc(N)nc4=O)O[C@@H]3COP(=O)(S)O[C@H]3C[C@H](n4cc(C)c(=O)[nH]c4=O)O[C@@H]3COP(=O)(S)O[C@H]3C[C@H](n4cc(C)c(=O)[nH]c4=O)O[C@@H]3COP(=O)(S)O[C@H]3C[C@H](n4ccc5c(=O)[nH]c(N)nc54)O[C@@H]3COP(=O)(S)O[C@H]3[C@@H](O)[C@H](n4ccc(N)nc4=O)O[C@@H]3COP(=O)(S)O[C@H]3C[C@H](n4cc(C)c(=O)[nH]c4=O)O[C@@H]3COP(=O)(S)O[C@H]3[C@@H](O)[C@H](n4cnc5c(=O)[nH]c(N)nc54)O[C@@H]3COP(=O)(S)O[C@H]3C[C@H](n4cc(C)c(=O)[nH]c4=O)O[C@@H]3COP(=O)(S)O[C@H]3[C@@H](O)[C@H](n4ccc(N)nc4=O)O[C@@H]3COP(=O)(S)O[C@H]3C[C@H](n4cc(C)c(=O)[nH]c4=O)O[C@@H]3CO)[C@@H](COP(=O)(S)O[C@H]3[C@@H](O)[C@H](n4ccc(N)nc4=O)O[C@@H]3COP(=O)(S)O[C@H]3C[C@H](n4cc(C)c(=O)[nH]c4=O)O[C@@H]3COP(=O)(S)O[C@H]3C[C@H](n4cc(C)c(=O)[nH]c4=O)O[C@@H]3COP(=O)(S)O[C@H]3C[C@H](n4ccc5c(=O)[nH]c(N)nc54)O[C@@H]3COP(=O)(S)O[C@H]3[C@@H](O)[C@H](n4ccc(N)nc4=O)O[C@@H]3COP(=O)(S)O[C@H]3C[C@H](n4cc(C)c(=O)[nH]c4=O)O[C@@H]3COP(=O)(S)O[C@H]3[C@@H](O)[C@H](n4cnc5c(=O)[nH]c(N)nc54)O[C@@H]3COP(=O)(S)O[C@H]3C[C@H](n4cc(C)c(=O)[nH]c4=O)O[C@@H]3COP(=O)(S)O[C@H]3[C@@H](O)[C@H](n4ccc(N)nc4=O)O[C@@H]3COP(=O)(S)O[C@H]3C[C@H](n4cc(C)c(=O)[nH]c4=O)O[C@@H]3CO)O2)c(=O)[nH]c1=O` (stereo partly drawn), for which the Activity in [1] is 0.19 ng/mL; in assay [2], 1.88 ng/mL; in [3] it was 13 ng/mL; in assay [4], 1.41 ng/mL; in [5], 0.03 ng/mL; in [6], “Dose-dependent effect”. In addition, the Activity came out at 0.36 ng/mL in assay [7]; 0.46 ng/mL in [8]; 0.06 ng/mL in [9]; 81.7 ng/mL in [10]; 0.05 ng/mL in assay [11]; 0.17 ng/mL in [12]. Also, the Activity in [13] worked out at 0.5 ng/mL. The result in the assay with Mus musculus was Active.
